Activity calls are given as the source filed them.
Assays:
[1] = Cytotoxicity against mouse McCoy cells after 48 hrs at =<30 uM by MCC assay; assay type: cell-based
Method in brief: (§1)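 Cytotoxicity was tested by running the MCC procedure without inoculum: compound diluted in half with SPG, then diluted 1:40 onto McCoy monolayers and incubated 48 h at 37°C. Read-out by Alamar Blue, MTT and LDH kits. SPG served as negative control and Triton X-100 as positive control. Nontoxic was defined as <10% toxicity in all methods.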

Chlamydia trachomatis [2] = assay: Antibacterial activity against Chlamydia trachomatis serovar E assessed as change in MCC at pH 4 to 8 after 5 mins by MCC assay in presence of sucrose- phosphate-glutamate buffer; assay type: functional, organism-based
Method in brief: (§2)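 Compounds and EBs were each diluted in SPG at pH 4, 5.5, 7 or 8 and mixed 1:1, so exposure pH was constant. Five 4-fold dilutions were used (top 60 μM peptide, 30 mM lipid). After 5 or 120 min, the mix was diluted 1:40 in pH 7.5 SPG and plated on McCoy cells. Inclusion counts were compared with a no-drug control at the same pH and time.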

Chlamydia trachomatis [3] = assay: Antibacterial activity against Chlamydia trachomatis serovar D assessed as change in MCC at pH 4 to 8 after 5 mins by MCC assay in presence of sucrose- phosphate-glutamate buffer; assay type: functional, organism-based; method in brief: as §2
Chlamydia trachomatis [4] = assay: Antibacterial activity against Chlamydia trachomatis serovar D assessed as change in MCC at pH 4 to 8 after 120 mins by MCC assay in presence of sucrose- phosphate-glutamate buffer; assay type: functional, organism-based; method in brief: as §2
[5] = Cytotoxicity against mouse McCoy cells after 48 hrs at =<30 uM by almar blue assay; assay type: cell-based; method in brief: as §1
Chlamydia trachomatis [6] = assay: Antibacterial activity against Chlamydia trachomatis serovar L2 at => 6.25 mM after 5 mins relative to control; assay type: functional
Chlamydia trachomatis [7] = assay: Antibacterial activity against Chlamydia trachomatis serovar L2 at 3.13 mM after 120 mins relative to control; assay type: functional; conditions: serovar L2, 2 h
Method in brief: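 Serovar L2 EBs (5 × 10⁶ IFU/ml in SPG, pH 7.5) mixed 1:1 with ten 2-fold SPG dilutions (final 50 μM top peptide, 25 mM lipid), exposed 5 or 120 min, diluted 1:40, plated on McCoy cells; fixed with methanol after 36–48 h, anti-LPS/FITC stained. Triplicate wells, three fields each, three independent days; percent inhibition versus no-drug control ± SD.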

Chlamydia trachomatis [8] = assay: Antibacterial activity against Chlamydia trachomatis serovar D at 1.88 mM at pH 4 after 5 mins by MCC assay in presence of sucrose- phosphate-glutamate buffer; assay type: functional, organism-based; conditions: in the assay text read “after 120 mins” for “after 5 mins”; method in brief: as §2
Chlamydia trachomatis [9] = assay: Antibacterial activity against Chlamydia trachomatis serovar D at 1.88 mM at pH 5.5 after 5 mins by MCC assay in presence of sucrose- phosphate-glutamate buffer; assay type: functional, organism-based; conditions: in the assay text read “after 120 mins” for “after 5 mins”; method in brief: as §2
Chlamydia trachomatis [10] = assay: Antibacterial activity against Chlamydia trachomatis serovar D at 1.88 mM at pH 8 after 5 mins by MCC assay in presence of sucrose- phosphate-glutamate buffer; assay type: functional, organism-based; conditions: in the assay text read “after 120 mins” for “after 5 mins”; method in brief: as §2
Chlamydia trachomatis [11] = assay: Antibacterial activity against Chlamydia trachomatis serovar E assessed as change in MCC at pH 4 to 8 after 120 mins by MCC assay in presence of sucrose- phosphate-glutamate buffer; assay type: functional, organism-based; method in brief: as §2
Chlamydia trachomatis [12] = assay: Antibacterial activity against Chlamydia trachomatis serovar D after 5 mins by MCC assay in presence of simulated vaginal fluid; assay type: functional
Method in brief: (§3)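 C. trachomatis serovar EBs (5 × 10⁶ IFU/ml) diluted in 100% VFS (zinc-free for SFS), 100% SFS or 10% HSA, mixed 1:1 with five 4-fold SPG dilutions (final 60 μM/30 mM top; 50% VFS, 50% SFS, 5% HSA). After 5 or 120 min, diluted 1:40, inoculated onto McCoy monolayers. Inclusions stained with anti-LPS/FITC after 36–48 h. Inhibition versus no-drug control in the same fluid; MCC is complete inhibition.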

Chlamydia trachomatis [13] = assay: Antibacterial activity against Chlamydia trachomatis serovar D after 120 mins by MCC assay in presence of simulated vaginal fluid; assay type: functional; conditions: 2 h; method in brief: as §3
Chlamydia trachomatis [14] = assay: Antibacterial activity against Chlamydia trachomatis serovar E after 5 mins by MCC assay in presence of simulated vaginal fluid; assay type: functional; method in brief: as §3
Chlamydia trachomatis [15] = assay: Antibacterial activity against Chlamydia trachomatis serovar E after 120 mins by MCC assay in presence of simulated vaginal fluid; assay type: functional; conditions: 2 h; method in brief: as §3
Chlamydia trachomatis [16] = assay: Antibacterial activity against Chlamydia trachomatis serovar L2 after 5 mins by MCC assay in presence of simulated vaginal fluid; assay type: functional; conditions: serovar L2, 5 min; method in brief: as §3
Chlamydia trachomatis [17] = assay: Antibacterial activity against Chlamydia trachomatis serovar L2 after 120 mins by MCC assay in presence of simulated vaginal fluid; assay type: functional; conditions: serovar L2, 2 h; method in brief: as §3
Chlamydia trachomatis [18] = assay: Antibacterial activity against Chlamydia trachomatis serovar D after 5 mins by MCC assay in presence of simulated seminal fluid; assay type: functional; method in brief: as §3
Chlamydia trachomatis [19] = assay: Antibacterial activity against Chlamydia trachomatis serovar D after 120 mins by MCC assay in presence of simulated seminal fluid; assay type: functional; conditions: 2 h; method in brief: as §3
Chlamydia trachomatis [20] = assay: Antibacterial activity against Chlamydia trachomatis serovar E after 5 mins by MCC assay in presence of simulated seminal fluid; assay type: functional; method in brief: as §3
Chlamydia trachomatis [21] = assay: Antibacterial activity against Chlamydia trachomatis serovar E after 120 mins by MCC assay in presence of simulated seminal fluid; assay type: functional; conditions: 2 h; method in brief: as §3
Chlamydia trachomatis [22] = assay: Antibacterial activity against Chlamydia trachomatis serovar L2 after 5 mins by MCC assay in presence of simulated seminal fluid; assay type: functional; conditions: serovar L2, 5 min; method in brief: as §3
Chlamydia trachomatis [23] = assay: Antibacterial activity against Chlamydia trachomatis serovar L2 after 120 mins by MCC assay in presence of simulated seminal fluid; assay type: functional; conditions: serovar L2, 2 h; method in brief: as §3
Chlamydia trachomatis [24] = assay: Antibacterial activity against Chlamydia trachomatis serovar D after 5 mins by MCC assay in presence of simulated human serum albumin; assay type: functional; method in brief: as §3
Chlamydia trachomatis [25] = assay: Antibacterial activity against Chlamydia trachomatis serovar D after 120 mins by MCC assay in presence of simulated human serum albumin; assay type: functional; conditions: 2 h; method in brief: as §3
Chlamydia trachomatis [26] = assay: Antibacterial activity against Chlamydia trachomatis serovar E after 5 mins by MCC assay in presence of simulated human serum albumin; assay type: functional; method in brief: as §3
Chlamydia trachomatis [27] = assay: Antibacterial activity against Chlamydia trachomatis serovar E after 120 mins by MCC assay in presence of simulated human serum albumin; assay type: functional; conditions: 2 h; method in brief: as §3
Chlamydia trachomatis [28] = assay: Antibacterial activity against Chlamydia trachomatis serovar L2 after 5 mins by MCC assay in presence of simulated human serum albumin; assay type: functional; conditions: serovar L2, 5 min; method in brief: as §3
Chlamydia trachomatis [29] = assay: Antibacterial activity against Chlamydia trachomatis serovar L2 after 120 mins by MCC assay in presence of simulated human serum albumin; assay type: functional; conditions: serovar L2, 2 h; method in brief: as §3

In the case of `CCCCCCCCOC[C@H](O)CO`, the Activity [1] is reported as “Non-toxic”, the Activity (Chlamydia trachomatis [2]) is reported as “Active” and the Activity (Chlamydia trachomatis [3]) is reported as “Active”. The Activity (Chlamydia trachomatis [4]) was “Active”, the Activity [5] was “Non-toxic” and the “inhibition (INH)” value (Chlamydia trachomatis [6]) was 100%. The inhibition at 3130 µM (Chlamydia trachomatis [7]) was 98.2%, the Activity (Chlamydia trachomatis [8]) was “Active” and the Activity (Chlamydia trachomatis [9]) was “Active”. The Activity (Chlamydia trachomatis [10]) was “Active”, the Activity (Chlamydia trachomatis [11]) was “Active” and the MCC (Chlamydia trachomatis [12]) was 7.5 mM. It also gave an MCC (Chlamydia trachomatis [13]) of 7.5 mM, an MCC (Chlamydia trachomatis [14]) of 7.5 mM and an MCC (Chlamydia trachomatis [15]) of 7.5 mM. It also gave an MCC (Chlamydia trachomatis [16]) of 7.5 mM, an MCC (Chlamydia trachomatis [17]) of 7.5 mM and an MCC (Chlamydia trachomatis [18]) of 30 mM. It also gave an MCC (Chlamydia trachomatis [19]) of 7.5 mM, an MCC (Chlamydia trachomatis [20]) of 30 mM and an MCC (Chlamydia trachomatis [21]) of 7.5 mM. For the same molecule, the MCC (Chlamydia trachomatis [22]) was 30 mM, the MCC (Chlamydia trachomatis [23]) was 7.5 mM and the MCC (Chlamydia trachomatis [24]) was 30 mM. It also gave an MCC (Chlamydia trachomatis [25]) of 7.5 mM, an MCC (Chlamydia trachomatis [26]) of 30 mM and an MCC (Chlamydia trachomatis [27]) of 7.5 mM. It also gave an MCC (Chlamydia trachomatis [28]) of 30 mM and an MCC (Chlamydia trachomatis [29]) of 7.5 mM.

From ChEMBL document CHEMBL1212805, “Evaluation of WLBU2 peptide and 3-O-octyl-sn-glycerol lipid as active ingredients for a topical microbicide formulation targeting Chlamydia trachomatis” (Antimicrob Agents Chemother, 2010)
